Key:
[1] = target: Serine/threonine-protein kinase NLK (Homo sapiens) (UniProt Q9UBE8); assay: Inhibition of recombinant human NLK (121 to end residues) assessed as residual activity at 10 uM using protein as substrate measured after 40 mins in presence of [gamma33P]ATP by scintillation counting based radiometry assay relative to control
Mus musculus = species: Mus musculus; assay: Inhibition of mouse MAPK2 assessed as residual activity at 10 uM relative to control
[2] = target: Eukaryotic translation initiation factor 2-alpha kinase 1 (Homo sapiens) (UniProt Q9BQI3); assay: Inhibition of human HRI (140 to end residues) assessed as residual activity at 10 uM using RSRSRSRSRSRSR as substrate after 120 mins by [gamma-33ATP] radiometric assay relative to control
[3] = system: Mast/stem cell growth factor receptor Kit (Homo sapiens), P10721 [D816V]; assay: Inhibition of recombinant human C-Kit D816V mutant (544 to end residues) assessed as residual activity at 10 uM poly(Glu, Tyr) 4:1 as substrate incubated 40 mins in presence of [gamma-33ATP] by scintillation counting based radiometry assay relative to control
Homo sapiens [4] = species: Homo sapiens; assay: Inhibition of recombinant human full length PI3K p120gamma R459Q mutant assessed as residual activity at 10 uM using phosphatidylinositol-4, 5-bisphosphate as substrate incubated for 40 mins in presence of [gamma33P]ATP by scintillation counting based radiometry assay relative to control
[5] = target: Aurora kinase B (Homo sapiens) (UniProt Q96GD4); assay: Inhibition of recombinant full length human Aurora B assessed as residual activity at 10 uM using AKRRRLSSLRA as substrate incubated for 40 mins in presence of [gamma-33ATP] by scintillation counting based radiometry assay relative to control
[6] = target: Dual specificity mitogen-activated protein kinase kinase 4 (Mus musculus) (UniProt P47809); assay: Inhibition of recombinant mouse MKK4 (34 to end residues) assessed as residual activity at 10 uM using poly(Glu, Tyr) 4:1 as substrate incubated for 40 mins in presence of [gamma-33ATP] by scintillation counting based radiometry assay relative to control
[7] = target: Serine/threonine-protein kinase SIK2 (Homo sapiens) (UniProt Q9H0K1); assay: Inhibition of recombinant human SIK2 (1 to 276 residues) assessed as residual activity at 10 uM using KKKVSRSGLYRSPSMPENLNRPR as substrate incubated for 40 mins in presence of [gamma33P]ATP by scintillation counting based radiometry assay relative to control
[8] = target: Serine/threonine-protein kinase TBK1 (Homo sapiens) (UniProt Q9UHD2); assay: Inhibition of recombinant full length human TBK1 assessed as residual activity at 10 uM using KRRRALS(p)VASLPGL as substrate incubated for 40 mins in presence of [gamma33P]ATP by scintillation counting based radiometry assay relative to control
[9] = target: Activin receptor type-2A (Homo sapiens) (UniProt P27037); assay: Inhibition of human ACTR2 (162 to end residues) assessed as residual activity at 10 uM using casein as substrate incubated for 120 mins in presence of [gamma-33ATP] by scintillation counting based radiometry assay relative to control
[10] = target: ALK tyrosine kinase receptor (Homo sapiens) (UniProt Q9UM73); assay: Inhibition of human ALK (1058 to end residues) assessed as residual activity at 10 uM using KKKSPGEYVNIEFG as substrate incubated for 40 mins in presence of [gamma-33ATP] by scintillation counting based radiometry assay relative to control
[11] = target: Serine/threonine-protein kinase 4 (Homo sapiens) (UniProt Q13043); assay: Inhibition of recombinant full-length human MST1 assessed as residual activity at 10 uM using KKSRGDYMTMQIG as substrate measured after 40 mins in presence of [gamma33P]ATP by scintillation counting based radiometry assay relative to control
In short: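 Outsourced kinase profiling of MST1 by a commercial service (Eurofins); activity reported as mean ± SEM of 2 replicates.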

[12] = target: Tyrosine-protein kinase Yes (Homo sapiens) (UniProt P07947); assay: Inhibition of recombinant full-length human Yes assessed as residual activity at 10 uM using poly(Glu, Tyr) 4:1 as substrate incubated for 40 mins in presence of [gamma33P]ATP by scintillation counting based radiometry assay relative to control
Homo sapiens [13] = species: Homo sapiens; assay: Inhibition of recombinant human MER H628Q/R794A mutant (557 to 882 residues) assessed as residual activity at 10 uM using KKLNRTLSFAEPG as substrate incubated for 40 mins in presence of [gamma-33ATP by scintillation counting based radiometry assay relative to control
[14] = target: Tyrosine-protein kinase JAK2 (Homo sapiens) (UniProt O60674); assay: Inhibition of human JAK2 (808 to end residues) assessed as residual activity at 10 uM using KTFCGTPEYLAPEVRREPRILSEEEQEMFRDFDYIADWC as substrate after 40 mins by [gamma-33ATP] radiometric assay relative to control
[15] = target: Tyrosine-protein kinase JAK3 (Homo sapiens) (UniProt P52333); assay: Inhibition of human JAK3 (781 to end residues) assessed as residual activity at 10 uM using GGEEEEYFELVKKKK as substrate after 40 mins by [gamma-33ATP] radiometric assay relative to control
[16] = target: Rhodopsin kinase GRK1 (Homo sapiens) (UniProt Q15835); assay: Inhibition of recombinant full length human GRK1 assessed as residual activity at 10 uM using KKKKERLLDDRHD as substrate at 40 mins in presence of [gamma-33ATP] by scintillation counting based radiometry assay relative to control
[17] = target: Ephrin type-B receptor 4 (Homo sapiens) (UniProt P54760); assay: Inhibition of recombinant human EphB4 (561 to end residues) assessed as residual activity at 10 uM using poly(Glu, Tyr) 4:1 as substrate at 40 mins in presence of [gamma-33ATP] by scintillation counting based radiometry assay relative to control
[18] = target: High affinity nerve growth factor receptor (Homo sapiens) (UniProt P04629); assay: Inhibition of recombinant human TRKA (440 to end residues) assessed as residual activity at 10 uM using KKKSPGEYVNIEF as substrate incubated for 40 mins in presence of [gamma33P]ATP by scintillation counting based radiometry assay relative to control
[19] = system: Epidermal growth factor receptor (Homo sapiens), P00533 [L858R,T790M]; assay: Inhibition of recombinant human EGFR T790M/L858R mutant (696 to end residues) assessed as residual activity at 10 uM using poly(Glu, Tyr) 4:1 as substrate at 40 mins in presence of [gamma-33ATP] by scintillation counting based radiometry assay relative to control
[20] = target: Serine/threonine-protein kinase VRK2 (Homo sapiens) (UniProt Q86Y07); assay: Inhibition of recombinant human VRK2 (1 to 336 residues) assessed as residual activity at 10 uM using casein as substrate incubated for 40 mins in presence of [gamma33P]ATP by scintillation counting based radiometry assay relative to control
Chain of Serine/threonine-protein kinase VRK2 (Homo sapiens) (Q86Y07 whole entry, the tested form may be a part): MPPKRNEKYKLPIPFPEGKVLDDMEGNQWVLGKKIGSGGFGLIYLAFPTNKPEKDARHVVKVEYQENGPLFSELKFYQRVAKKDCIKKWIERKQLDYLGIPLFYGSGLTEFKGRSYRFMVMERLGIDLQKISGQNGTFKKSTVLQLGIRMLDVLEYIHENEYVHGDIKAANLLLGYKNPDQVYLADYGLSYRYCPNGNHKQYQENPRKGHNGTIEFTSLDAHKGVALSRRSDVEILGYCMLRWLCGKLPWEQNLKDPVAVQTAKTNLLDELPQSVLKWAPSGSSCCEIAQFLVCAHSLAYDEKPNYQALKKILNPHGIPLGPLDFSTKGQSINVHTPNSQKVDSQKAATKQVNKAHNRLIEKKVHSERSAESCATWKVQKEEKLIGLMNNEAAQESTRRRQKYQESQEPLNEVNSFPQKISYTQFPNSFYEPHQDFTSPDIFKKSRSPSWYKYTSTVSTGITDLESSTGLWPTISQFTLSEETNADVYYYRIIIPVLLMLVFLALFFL

Chain of Serine/threonine-protein kinase NLK (Homo sapiens) (Q9UBE8 whole entry): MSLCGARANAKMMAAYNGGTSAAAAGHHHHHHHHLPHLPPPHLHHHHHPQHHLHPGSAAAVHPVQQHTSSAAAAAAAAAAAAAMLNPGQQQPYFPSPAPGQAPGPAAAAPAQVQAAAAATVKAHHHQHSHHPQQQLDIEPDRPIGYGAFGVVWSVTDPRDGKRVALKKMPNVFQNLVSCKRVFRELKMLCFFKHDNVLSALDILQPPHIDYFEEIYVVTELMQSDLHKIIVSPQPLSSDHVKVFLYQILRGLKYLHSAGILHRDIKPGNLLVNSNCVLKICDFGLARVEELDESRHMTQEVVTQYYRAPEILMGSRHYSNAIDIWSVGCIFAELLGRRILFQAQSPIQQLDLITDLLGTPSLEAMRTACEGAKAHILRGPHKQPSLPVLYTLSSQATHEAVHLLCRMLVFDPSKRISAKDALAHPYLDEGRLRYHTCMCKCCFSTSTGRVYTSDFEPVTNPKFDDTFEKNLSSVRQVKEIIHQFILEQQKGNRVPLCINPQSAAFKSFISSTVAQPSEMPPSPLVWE
Chain of Rhodopsin kinase GRK1 (Homo sapiens) (Q15835 whole entry): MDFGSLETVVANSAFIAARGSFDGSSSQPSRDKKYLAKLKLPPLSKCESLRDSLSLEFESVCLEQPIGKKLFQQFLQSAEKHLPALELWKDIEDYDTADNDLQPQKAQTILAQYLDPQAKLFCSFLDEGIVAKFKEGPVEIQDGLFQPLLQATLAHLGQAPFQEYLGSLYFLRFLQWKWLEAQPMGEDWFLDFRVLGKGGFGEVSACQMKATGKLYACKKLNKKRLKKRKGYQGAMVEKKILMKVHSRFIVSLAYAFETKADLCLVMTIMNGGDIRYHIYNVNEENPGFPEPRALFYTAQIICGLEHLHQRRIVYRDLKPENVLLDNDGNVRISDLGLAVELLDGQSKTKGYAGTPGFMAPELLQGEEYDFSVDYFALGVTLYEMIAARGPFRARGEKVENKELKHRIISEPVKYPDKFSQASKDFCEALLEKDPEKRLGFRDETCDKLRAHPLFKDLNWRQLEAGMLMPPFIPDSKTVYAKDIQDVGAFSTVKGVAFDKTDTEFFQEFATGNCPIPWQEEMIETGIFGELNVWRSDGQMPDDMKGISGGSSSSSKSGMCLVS
Chain of ALK tyrosine kinase receptor (Homo sapiens) (Q9UM73 19-1620 limits assumed): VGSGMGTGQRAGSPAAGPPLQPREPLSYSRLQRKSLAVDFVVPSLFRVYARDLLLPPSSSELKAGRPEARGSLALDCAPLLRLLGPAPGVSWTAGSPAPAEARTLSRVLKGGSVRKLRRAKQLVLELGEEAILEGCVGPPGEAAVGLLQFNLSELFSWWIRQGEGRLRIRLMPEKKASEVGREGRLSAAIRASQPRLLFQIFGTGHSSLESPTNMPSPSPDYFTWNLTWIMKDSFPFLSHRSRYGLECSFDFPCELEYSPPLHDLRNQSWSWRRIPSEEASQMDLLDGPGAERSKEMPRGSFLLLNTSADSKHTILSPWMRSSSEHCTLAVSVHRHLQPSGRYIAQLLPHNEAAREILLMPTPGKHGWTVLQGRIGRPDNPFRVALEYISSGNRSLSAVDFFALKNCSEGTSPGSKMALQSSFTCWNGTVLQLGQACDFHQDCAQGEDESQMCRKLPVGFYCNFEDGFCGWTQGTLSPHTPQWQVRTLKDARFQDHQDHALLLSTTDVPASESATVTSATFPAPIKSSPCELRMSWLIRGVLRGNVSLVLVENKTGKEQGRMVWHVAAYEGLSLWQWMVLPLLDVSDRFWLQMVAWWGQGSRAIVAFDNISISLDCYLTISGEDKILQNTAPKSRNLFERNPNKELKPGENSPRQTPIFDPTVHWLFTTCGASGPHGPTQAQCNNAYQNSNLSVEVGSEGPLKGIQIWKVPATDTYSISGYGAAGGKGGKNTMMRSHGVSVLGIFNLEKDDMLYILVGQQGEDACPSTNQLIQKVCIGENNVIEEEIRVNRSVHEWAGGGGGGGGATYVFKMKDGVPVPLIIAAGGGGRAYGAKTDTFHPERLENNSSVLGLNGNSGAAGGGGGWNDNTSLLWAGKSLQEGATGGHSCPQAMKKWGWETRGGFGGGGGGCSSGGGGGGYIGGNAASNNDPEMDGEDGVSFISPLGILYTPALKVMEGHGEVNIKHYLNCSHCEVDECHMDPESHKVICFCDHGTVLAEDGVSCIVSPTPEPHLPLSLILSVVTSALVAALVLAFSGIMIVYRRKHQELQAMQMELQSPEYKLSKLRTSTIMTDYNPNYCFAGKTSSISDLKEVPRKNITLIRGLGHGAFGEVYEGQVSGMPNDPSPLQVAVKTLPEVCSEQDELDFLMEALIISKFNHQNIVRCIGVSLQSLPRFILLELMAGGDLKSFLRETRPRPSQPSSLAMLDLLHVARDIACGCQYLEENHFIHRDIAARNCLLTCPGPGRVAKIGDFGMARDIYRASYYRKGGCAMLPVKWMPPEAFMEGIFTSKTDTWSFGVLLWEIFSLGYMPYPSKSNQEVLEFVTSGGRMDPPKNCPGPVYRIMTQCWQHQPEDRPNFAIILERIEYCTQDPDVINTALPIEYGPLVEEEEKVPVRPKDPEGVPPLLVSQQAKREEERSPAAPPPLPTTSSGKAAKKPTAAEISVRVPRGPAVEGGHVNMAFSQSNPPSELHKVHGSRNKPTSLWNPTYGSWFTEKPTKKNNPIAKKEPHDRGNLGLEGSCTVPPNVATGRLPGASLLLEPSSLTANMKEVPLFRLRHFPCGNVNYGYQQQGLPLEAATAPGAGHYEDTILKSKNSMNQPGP
Chain of Serine/threonine-protein kinase 4 (Homo sapiens) (Q13043 whole entry): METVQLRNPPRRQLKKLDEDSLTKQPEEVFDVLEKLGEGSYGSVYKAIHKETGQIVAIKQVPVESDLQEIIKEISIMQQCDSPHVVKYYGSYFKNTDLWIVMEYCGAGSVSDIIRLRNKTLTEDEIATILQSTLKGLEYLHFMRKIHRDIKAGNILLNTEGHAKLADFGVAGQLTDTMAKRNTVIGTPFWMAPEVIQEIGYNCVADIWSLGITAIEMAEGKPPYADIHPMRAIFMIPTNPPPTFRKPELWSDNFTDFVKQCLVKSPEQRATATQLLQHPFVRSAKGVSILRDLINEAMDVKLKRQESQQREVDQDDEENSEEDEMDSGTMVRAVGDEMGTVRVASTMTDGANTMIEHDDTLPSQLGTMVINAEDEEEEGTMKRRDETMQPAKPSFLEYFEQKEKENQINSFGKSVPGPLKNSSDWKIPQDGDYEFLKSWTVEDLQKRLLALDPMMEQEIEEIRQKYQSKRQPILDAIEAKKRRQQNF
Chain of Mast/stem cell growth factor receptor Kit (Homo sapiens), P10721 [D816V] (P10721 whole entry D816V): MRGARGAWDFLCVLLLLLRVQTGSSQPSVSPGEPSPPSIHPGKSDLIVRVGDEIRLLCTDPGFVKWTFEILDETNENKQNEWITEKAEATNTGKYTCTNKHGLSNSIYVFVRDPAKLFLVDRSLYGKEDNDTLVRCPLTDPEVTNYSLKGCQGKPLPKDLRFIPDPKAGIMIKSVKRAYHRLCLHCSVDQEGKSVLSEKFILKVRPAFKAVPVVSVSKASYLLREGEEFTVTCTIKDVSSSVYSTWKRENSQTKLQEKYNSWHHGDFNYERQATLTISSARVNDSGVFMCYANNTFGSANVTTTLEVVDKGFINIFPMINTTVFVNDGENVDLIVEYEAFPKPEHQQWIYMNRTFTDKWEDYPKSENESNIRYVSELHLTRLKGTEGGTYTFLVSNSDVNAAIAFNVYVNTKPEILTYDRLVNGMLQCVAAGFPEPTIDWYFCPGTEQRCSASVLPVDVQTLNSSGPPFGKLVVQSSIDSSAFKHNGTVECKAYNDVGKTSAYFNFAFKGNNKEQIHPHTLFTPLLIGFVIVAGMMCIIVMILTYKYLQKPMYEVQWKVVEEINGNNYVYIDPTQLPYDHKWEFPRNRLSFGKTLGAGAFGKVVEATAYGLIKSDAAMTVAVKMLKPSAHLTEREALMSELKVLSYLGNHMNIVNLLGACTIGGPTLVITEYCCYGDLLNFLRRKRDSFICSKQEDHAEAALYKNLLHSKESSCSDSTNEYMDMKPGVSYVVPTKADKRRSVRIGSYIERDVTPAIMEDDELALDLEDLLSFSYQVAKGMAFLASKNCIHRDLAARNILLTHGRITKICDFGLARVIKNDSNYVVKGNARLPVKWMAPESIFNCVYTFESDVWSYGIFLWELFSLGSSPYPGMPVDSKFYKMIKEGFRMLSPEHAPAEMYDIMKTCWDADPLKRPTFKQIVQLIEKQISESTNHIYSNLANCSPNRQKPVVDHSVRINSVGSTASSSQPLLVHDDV
Chain of Aurora kinase B (Homo sapiens) (Q96GD4 whole entry): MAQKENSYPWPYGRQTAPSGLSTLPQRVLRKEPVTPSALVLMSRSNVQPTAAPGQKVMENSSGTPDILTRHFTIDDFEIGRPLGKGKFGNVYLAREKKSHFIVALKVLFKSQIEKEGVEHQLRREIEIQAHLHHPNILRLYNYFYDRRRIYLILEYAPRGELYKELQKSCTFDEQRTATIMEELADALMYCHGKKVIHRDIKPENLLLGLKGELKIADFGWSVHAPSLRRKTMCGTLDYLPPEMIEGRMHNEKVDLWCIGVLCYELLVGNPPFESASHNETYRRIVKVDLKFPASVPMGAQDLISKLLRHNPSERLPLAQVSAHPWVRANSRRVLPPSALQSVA

Structure (SMILES): C[C@@H](c1ccccc1)n1nnc2cnc3ccc(-c4cnc5[nH]ccc5c4)cc3c21
- Activity [1]: 43%
- Activity (Mus musculus): 100%
- Activity [2]: 91%
- Activity [3]: 86%
- Activity (Homo sapiens [4]): 16%
- Activity [5]: 34%
- Activity [6]: 129%
- Activity [7]: 7%
- Activity [8]: 85%
- Activity [9]: 101%
- Activity [10]: 28%
- Activity [11]: 73%
- Activity [12]: 3%
- Activity (Homo sapiens [13]): 56%
- Activity [14]: 43%
- Activity [15]: 43%
- Activity [16]: 87%
- Activity [17]: 71%
- Activity [18]: 5%
- Activity [19]: 57%
- Activity [20]: 80%
